# From ChEMBL document CHEMBL5661979, “Pharmacological inhibition of BMK1 suppresses tumor growth through promyelocytic leukemia protein” (Cancer Cell, 2010)
# What was measured:
# [1] = Inhibition of CDK5/PRKX/PRKY in human HeLa cells lysate pre incubated for 15 mins followed by ATP acyl phosphate probe addition and measured after 10 mins by LC-MS/MS analysis; type: subcellular
# Procedure, shortened: (§1)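 KiNativ profiling in HeLa lysate (5 mg/mL total protein). Lysate incubated 15 min with inhibitor at 50, 10, 2, 0.8 or 0 μM. ATP or ADP acylphosphate probe then added (5 μM final) and reacted 10 min. Reaction stopped with urea and analysed by targeted MS, using up to four fragment ions per kinase peptide-probe conjugate. % inhibition taken against untreated lysate. Run in duplicate.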
# [2] = target: Inhibitor of nuclear factor kappa-B kinase subunit alpha (Homo sapiens, UniProt O15111); assay: Inhibition of IKKA in human HeLa cells lysate pre incubated for 15 mins followed by ATP acyl phosphate probe addition and measured after 10 mins by LC-MS/MS analysis; type: subcellular
# [3] = target: Hepatocyte growth factor receptor (Homo sapiens, UniProt P08581); assay: Inhibition of MET in human HeLa cells lysate pre incubated for 15 mins followed by ATP acyl phosphate probe addition and measured after 10 mins by LC-MS/MS analysis; type: subcellular
# Sequence of Hepatocyte growth factor receptor (P08581 whole entry): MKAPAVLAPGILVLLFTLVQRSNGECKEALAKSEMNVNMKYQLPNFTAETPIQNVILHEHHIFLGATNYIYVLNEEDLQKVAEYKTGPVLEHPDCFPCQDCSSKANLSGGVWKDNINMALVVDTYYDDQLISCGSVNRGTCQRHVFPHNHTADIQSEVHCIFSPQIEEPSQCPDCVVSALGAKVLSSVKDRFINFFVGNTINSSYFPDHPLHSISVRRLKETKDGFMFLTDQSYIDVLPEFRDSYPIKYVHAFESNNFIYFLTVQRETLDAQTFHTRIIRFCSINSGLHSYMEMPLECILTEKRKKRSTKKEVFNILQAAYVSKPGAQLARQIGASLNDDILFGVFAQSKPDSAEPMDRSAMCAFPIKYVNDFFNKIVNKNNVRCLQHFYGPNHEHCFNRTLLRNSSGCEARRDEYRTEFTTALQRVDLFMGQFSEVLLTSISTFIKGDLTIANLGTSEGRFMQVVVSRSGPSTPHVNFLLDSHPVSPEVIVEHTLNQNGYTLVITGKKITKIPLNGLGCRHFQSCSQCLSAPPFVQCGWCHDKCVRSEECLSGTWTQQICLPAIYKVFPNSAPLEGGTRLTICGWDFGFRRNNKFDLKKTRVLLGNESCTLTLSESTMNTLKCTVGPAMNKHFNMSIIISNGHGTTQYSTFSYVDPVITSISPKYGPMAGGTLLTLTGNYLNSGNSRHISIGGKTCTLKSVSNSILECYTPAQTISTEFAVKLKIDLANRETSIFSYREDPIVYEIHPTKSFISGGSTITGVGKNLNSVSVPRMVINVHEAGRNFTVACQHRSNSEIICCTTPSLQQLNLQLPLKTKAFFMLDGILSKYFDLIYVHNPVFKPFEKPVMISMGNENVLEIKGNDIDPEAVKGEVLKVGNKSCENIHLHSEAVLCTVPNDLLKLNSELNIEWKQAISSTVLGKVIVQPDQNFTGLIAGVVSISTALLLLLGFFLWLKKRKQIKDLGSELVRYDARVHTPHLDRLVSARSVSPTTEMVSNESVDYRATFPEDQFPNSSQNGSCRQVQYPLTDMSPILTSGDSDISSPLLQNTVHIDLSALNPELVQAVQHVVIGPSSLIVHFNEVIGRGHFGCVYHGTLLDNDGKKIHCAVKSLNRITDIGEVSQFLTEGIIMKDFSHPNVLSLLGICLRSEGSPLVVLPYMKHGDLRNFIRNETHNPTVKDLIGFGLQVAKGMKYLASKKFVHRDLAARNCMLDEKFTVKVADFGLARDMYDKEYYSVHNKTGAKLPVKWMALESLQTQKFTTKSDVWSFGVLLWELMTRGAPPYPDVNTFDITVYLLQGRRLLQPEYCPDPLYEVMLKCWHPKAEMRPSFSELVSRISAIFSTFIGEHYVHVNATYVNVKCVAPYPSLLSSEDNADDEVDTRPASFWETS
# [4] = target: Tyrosine-protein kinase receptor UFO (Homo sapiens, UniProt P30530); assay: Inhibition of AXL in human HeLa cells lysate pre incubated for 15 mins followed by ADP acyl phosphate probe addition and measured after 10 mins by LC-MS/MS analysis; type: subcellular
# Procedure, shortened: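 KiNativ-type profiling in HeLa lysate (5 mg/mL total protein). Lysate preincubated 15 min with inhibitor at 50, 10, 2, 0.8 or 0 μM, then ATP or ADP acylphosphate probe added (5 μM final) for 10 min. Reaction stopped with urea and analysed by targeted MS, using up to four fragment ions per kinase peptide-probe conjugate. % inhibition calculated against untreated lysate. Duplicate reactions.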
# [5] = target: T1, STE20-related kinase adapter protein beta (Homo sapiens) (UniProt Q9C0K7); assay: Inhibition of ALS2CR2 in human HeLa cells lysate at 50 uM pre incubated for 15 mins followed by ADP acyl phosphate probe addition and measured after 10 mins by LC-MS/MS analysis relative to control; type: subcellular; details: time 25.0 min
# T1 sequence (whole entry): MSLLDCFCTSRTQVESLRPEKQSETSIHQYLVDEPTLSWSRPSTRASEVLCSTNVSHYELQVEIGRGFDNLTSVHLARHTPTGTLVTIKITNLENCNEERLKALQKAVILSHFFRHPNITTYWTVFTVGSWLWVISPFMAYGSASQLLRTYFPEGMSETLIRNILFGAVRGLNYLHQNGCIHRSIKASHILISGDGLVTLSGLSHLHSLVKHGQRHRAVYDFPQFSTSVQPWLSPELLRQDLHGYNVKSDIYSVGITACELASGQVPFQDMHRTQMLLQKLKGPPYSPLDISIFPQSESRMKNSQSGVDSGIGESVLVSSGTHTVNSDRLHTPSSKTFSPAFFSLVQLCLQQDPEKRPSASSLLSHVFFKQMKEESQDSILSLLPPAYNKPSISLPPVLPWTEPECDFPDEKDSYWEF
# Procedure, shortened: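 HeLa cell lysates (5 mg/mL total protein) were preincubated with inhibitor at 0, 0.8, 2, 10 or 50 μM for 15 min. ATP or ADP acylphosphate probe was then added (5 μM final) for 10 min, and reactions were stopped with urea. Up to four fragment ions per kinase probe-peptide were quantified by targeted MS. % inhibition was taken relative to untreated lysate. Run in duplicate.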
# [6] = target: Mitogen-activated protein kinase kinase kinase 1 (Homo sapiens, UniProt Q13233); assay: Inhibition of MAP3K1 in human HeLa cells lysate at 10 uM pre incubated for 15 mins followed by ADP acyl phosphate probe addition and measured after 10 mins by LC-MS/MS analysis relative to control; type: subcellular; details: time 25.0 min
# Sequence of Mitogen-activated protein kinase kinase kinase 1 (Q13233 whole entry): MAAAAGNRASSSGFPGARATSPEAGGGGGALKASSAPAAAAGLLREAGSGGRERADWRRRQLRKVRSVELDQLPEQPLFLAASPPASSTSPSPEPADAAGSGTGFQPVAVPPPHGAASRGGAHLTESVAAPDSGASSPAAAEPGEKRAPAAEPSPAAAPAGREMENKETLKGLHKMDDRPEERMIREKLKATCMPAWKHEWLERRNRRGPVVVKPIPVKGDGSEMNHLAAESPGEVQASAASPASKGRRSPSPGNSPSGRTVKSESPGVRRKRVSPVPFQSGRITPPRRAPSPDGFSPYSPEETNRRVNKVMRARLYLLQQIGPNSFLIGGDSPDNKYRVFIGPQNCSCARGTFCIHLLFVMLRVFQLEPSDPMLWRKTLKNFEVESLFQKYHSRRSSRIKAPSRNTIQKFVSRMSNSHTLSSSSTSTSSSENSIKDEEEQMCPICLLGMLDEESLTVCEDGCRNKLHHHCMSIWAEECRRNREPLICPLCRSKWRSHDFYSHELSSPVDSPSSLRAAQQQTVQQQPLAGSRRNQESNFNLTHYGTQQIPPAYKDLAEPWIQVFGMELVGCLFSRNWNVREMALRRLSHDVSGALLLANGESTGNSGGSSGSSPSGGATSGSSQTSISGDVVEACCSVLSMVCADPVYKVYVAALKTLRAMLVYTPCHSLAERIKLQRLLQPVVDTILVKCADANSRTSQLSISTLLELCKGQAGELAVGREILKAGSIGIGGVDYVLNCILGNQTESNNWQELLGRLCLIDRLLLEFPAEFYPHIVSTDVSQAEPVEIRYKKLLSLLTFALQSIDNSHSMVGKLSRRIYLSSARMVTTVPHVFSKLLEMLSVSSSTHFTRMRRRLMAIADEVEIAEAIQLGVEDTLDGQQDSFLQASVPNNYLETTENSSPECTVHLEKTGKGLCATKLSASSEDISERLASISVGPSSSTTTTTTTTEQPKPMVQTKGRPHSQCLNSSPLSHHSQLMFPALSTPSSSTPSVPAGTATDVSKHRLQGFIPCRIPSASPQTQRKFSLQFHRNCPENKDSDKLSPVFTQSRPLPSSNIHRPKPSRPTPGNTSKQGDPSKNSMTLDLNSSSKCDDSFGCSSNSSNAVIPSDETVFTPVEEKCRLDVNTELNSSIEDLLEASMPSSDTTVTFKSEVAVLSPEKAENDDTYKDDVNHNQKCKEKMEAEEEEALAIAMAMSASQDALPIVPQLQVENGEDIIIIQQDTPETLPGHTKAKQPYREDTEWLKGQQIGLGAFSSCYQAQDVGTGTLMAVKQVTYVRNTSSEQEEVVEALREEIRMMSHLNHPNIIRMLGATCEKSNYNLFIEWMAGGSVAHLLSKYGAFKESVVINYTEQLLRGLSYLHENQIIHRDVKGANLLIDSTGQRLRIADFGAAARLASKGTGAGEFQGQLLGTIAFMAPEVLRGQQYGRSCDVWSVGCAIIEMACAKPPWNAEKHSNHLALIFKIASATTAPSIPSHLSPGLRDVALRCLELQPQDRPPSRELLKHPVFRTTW
# [7] = target: Serine/threonine-protein kinase 38-like (Homo sapiens, UniProt Q9Y2H1); assay: Inhibition of NDR2 in human HeLa cells lysate at 2 uM pre incubated for 15 mins followed by ADP acyl phosphate probe addition and measured after 10 mins by LC-MS/MS analysis relative to control; type: subcellular; details: time 25.0 min
# Sequence of Serine/threonine-protein kinase 38-like (Q9Y2H1 2-464 limits assumed): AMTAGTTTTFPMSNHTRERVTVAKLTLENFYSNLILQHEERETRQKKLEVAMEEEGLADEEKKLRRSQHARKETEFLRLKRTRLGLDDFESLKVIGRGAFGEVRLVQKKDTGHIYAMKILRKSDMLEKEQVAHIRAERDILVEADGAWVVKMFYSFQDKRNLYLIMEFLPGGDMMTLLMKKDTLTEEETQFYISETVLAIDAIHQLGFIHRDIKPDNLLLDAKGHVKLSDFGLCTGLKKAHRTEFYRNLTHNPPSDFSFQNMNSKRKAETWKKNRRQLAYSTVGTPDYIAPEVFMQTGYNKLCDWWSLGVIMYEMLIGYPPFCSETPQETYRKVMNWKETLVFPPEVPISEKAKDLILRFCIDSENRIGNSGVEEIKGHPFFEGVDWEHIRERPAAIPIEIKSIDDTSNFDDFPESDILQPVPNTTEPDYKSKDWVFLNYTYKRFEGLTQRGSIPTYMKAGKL
# [8] = target: Serine/threonine-protein kinase Chk2 (Homo sapiens, UniProt O96017); assay: Inhibition of CHK2 in human HeLa cells lysate at 2 uM pre incubated for 15 mins followed by ADP acyl phosphate probe addition and measured after 10 mins by LC-MS/MS analysis relative to control; type: subcellular; details: time 25.0 min
# [9] = target: Cyclin-dependent kinase 2 (Homo sapiens, UniProt P24941); assay: Inhibition of CDK2 K2 site in human HeLa cells lysate at 2 uM pre incubated for 15 mins followed by ADP acyl phosphate probe addition and measured after 10 mins by LC-MS/MS analysis relative to control; type: subcellular; details: time 25.0 min; procedure, shortened: as §1
# [10] = target: Cyclin-dependent kinase 12 (Homo sapiens, UniProt Q9NYV4); assay: Inhibition of CRK7 in human HeLa cells lysate at 2 uM pre incubated for 15 mins followed by ADP acyl phosphate probe addition and measured after 10 mins by LC-MS/MS analysis relative to control; type: subcellular; details: time 25.0 min
# Sequence of Cyclin-dependent kinase 12 (Q9NYV4 whole entry, looked up, canonical isoform): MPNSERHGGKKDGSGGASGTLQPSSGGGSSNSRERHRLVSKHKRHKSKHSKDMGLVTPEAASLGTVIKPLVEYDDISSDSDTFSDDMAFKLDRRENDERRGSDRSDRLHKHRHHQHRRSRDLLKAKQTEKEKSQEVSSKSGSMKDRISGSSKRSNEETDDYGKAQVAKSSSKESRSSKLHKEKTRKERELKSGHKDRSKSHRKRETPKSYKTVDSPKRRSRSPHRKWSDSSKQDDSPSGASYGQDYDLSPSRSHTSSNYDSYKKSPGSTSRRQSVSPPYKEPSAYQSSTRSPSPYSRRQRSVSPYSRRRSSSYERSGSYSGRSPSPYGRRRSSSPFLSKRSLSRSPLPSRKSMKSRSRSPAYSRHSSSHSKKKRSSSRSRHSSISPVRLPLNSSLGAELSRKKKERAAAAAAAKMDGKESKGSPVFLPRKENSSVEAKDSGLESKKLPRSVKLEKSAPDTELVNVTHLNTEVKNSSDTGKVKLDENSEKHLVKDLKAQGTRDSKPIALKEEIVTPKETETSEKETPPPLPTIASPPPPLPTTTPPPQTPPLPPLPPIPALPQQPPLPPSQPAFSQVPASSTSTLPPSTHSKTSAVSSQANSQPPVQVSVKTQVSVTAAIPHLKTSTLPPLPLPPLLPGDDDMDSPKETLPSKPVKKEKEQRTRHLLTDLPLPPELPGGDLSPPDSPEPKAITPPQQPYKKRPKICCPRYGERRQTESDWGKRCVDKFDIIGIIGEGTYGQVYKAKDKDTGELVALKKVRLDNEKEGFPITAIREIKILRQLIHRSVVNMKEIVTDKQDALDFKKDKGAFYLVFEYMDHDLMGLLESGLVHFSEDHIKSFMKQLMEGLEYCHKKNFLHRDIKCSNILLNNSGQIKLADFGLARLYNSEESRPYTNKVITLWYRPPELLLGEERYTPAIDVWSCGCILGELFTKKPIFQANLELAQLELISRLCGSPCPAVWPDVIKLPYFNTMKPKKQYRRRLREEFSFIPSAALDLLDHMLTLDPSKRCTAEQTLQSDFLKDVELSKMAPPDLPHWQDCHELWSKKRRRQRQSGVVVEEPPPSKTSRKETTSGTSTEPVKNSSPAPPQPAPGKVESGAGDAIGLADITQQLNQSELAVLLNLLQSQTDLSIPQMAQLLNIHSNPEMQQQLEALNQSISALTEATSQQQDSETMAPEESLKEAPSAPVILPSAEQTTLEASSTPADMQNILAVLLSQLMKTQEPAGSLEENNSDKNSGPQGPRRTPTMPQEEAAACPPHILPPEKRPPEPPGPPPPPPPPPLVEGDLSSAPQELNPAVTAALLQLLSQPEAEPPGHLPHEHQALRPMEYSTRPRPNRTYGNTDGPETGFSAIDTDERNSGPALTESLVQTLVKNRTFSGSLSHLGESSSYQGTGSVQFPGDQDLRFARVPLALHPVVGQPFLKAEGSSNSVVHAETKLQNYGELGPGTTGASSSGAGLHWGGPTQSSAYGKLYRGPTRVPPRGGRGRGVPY
# [11] = target: T2, Phosphorylase b kinase gamma catalytic chain, liver/testis isoform (Homo sapiens) (UniProt P15735); assay: Inhibition of PHKG2 in human HeLa cells lysate at 2 uM pre incubated for 15 mins followed by ADP acyl phosphate probe addition and measured after 10 mins by LC-MS/MS analysis relative to control; type: subcellular; details: time 25.0 min
# T2 sequence (whole entry): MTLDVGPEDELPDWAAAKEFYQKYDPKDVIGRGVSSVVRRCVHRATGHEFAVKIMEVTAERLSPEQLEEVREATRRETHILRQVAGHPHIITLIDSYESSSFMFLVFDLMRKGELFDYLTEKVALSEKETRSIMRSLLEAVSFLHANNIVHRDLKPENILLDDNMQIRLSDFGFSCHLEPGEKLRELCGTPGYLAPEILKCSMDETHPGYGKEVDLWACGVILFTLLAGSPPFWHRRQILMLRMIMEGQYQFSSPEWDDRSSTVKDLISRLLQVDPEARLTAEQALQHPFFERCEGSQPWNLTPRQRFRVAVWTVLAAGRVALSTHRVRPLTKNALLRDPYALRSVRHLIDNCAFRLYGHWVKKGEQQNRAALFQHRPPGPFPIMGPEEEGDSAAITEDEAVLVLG
# [12] = Inhibition of NEK6/7 in human HeLa cells lysate at 50 uM pre incubated for 15 mins followed by ATP acyl phosphate probe addition and measured after 10 mins by LC-MS/MS analysis relative to control; details: 25 min, condition cancer
compound,measurement,setting,value
CCOc1cc(N2CCC(O)CC2)ccc1Nc1ncc2c(n1)N(C)c1ccccc1C(=O)N2C,IC50,[1],> 50 µM
same,IC50,[2],> 50 µM
same,IC50,[3],> 50 µM
same,IC50,[4],> 50 µM
same,inhibition,[5],12.7%
same,inhibition,[6],15.9%
same,inhibition,[7],11.7%
same,inhibition,[8],7.6%
same,inhibition,[9],9.8%
same,inhibition,[10],5.4%
same,inhibition,[11],3.4%
same,inhibition at 50 µM,[12],-11.1%
